Where a SMILES comes first, the peptide text is derived from it.
Tests used:
[1] = Free; type: in vivo, human; conditions: for Free Cmax / Free Cmin: equilibrium dialysis, median (IQR); for Correlation between total and free plasma concentrations: Spearman's rank correlation, Cmax and Cmin, Fig. 2
Outline: (§1)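 Patient plasma from peak (10 min post-infusion) and trough (pre-dose) draws was dialysed against isotonic phosphate buffer, pH 7.4, across a semipermeable membrane at 37 °C for 5 h. Dialysate and plasma were matrix-matched with blank plasma or buffer, then extracted and quantified by LC–MS/MS as for total levels. fu = Cd/Cp. Total and free levels were compared by Spearman rank correlation.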

[2] = test system: plasma protein; experiment: Plasma protein binding rate by equilibrium dialysis; type: in vitro ADME; conditions: human, patient plasma, iv
Outline: as §1

[3] = Total plasma concentration of PMB, PMB1 and PMB2 by HPLC-MS/MS; type: in vivo, human; conditions: for Cmin (B1)/Cmin (B2): median (IQR)
Outline: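 Critically ill adults received IV PMB sulfate. Plasma was drawn at the sixth or later dose, 10 min after infusion end (Cmax) and just before dosing (Cmin), spun at 3500g, 2–8 °C for 10 min, and stored at −80 °C. Plasma plus polymyxin E internal standard underwent formic acid/acetonitrile extraction. Analysis used C18 gradient LC and positive MRM 402.1→101.15 (PMB1), 397.4→101.15 (PMB2). AKI was graded by RIFLE SCr criteria.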

[4] = test system: patients; conditions: cited from earlier work
[5] = pH 7.4, Protein binding rate, Cmax sample, AKI group N = 25, equilibrium dialysis, phosphate buffer pH 7.4, 37 °C, 5 h, LC-MS/MS, median (IQR)
[6] = pH 7.4, Protein binding rate, Cmax sample, non-AKI group N = 64, equilibrium dialysis, phosphate buffer pH 7.4, 37 °C, 5 h, LC-MS/MS, median (IQR)
[7] = pH 7.4, Protein binding rate, Cmin sample, AKI group N = 25, equilibrium dialysis, phosphate buffer pH 7.4, 37 °C, 5 h, LC-MS/MS, median (IQR)
[8] = pH 7.4, Protein binding rate, Cmin sample, non-AKI group N = 64, equilibrium dialysis, phosphate buffer pH 7.4, 37 °C, 5 h, LC-MS/MS, median (IQR)

Molecule: CC[C@H](C)CCCCC(=O)N[C@@H](CCN)C(=O)N[C@H](C(=O)N[C@@H](CCN)C(=O)N[C@H]1CCNC(=O)[C@H]([C@@H](C)O)NC(=O)[C@H](CCN)NC(=O)[C@H](CCN)NC(=O)[C@H](CC(C)C)NC(=O)[C@@H](Cc2ccccc2)NC(=O)[C@H](CCN)NC1=O)[C@@H](C)O [PMB1, polymyxin B1] (HELM PEPTIDE1{[CC[C@H](C)CCCCC(=O)[*:2]].[Dab].T.[Dab].[Dab].[Dab].[dF].L.[Dab].[Dab].T}$PEPTIDE1,PEPTIDE1,5:R3-11:R2$$$V2.0)
- Free Cmax ([1]; AKI group N = 25): 0.19 (0.12–0.26) μg/ml
- Free Cmin ([1]; AKI group N = 25): 0.05 (0.04–0.19) μg/ml
- Correlation between total and free plasma concentrations [1]: positively correlated
- Free Cmax ([1]; non-AKI group N = 64): 0.14 (0.11–0.18) μg/ml
- Free Cmin ([1]; non-AKI group N = 64): 0.07 (0.04–0.10) μg/ml
- fraction unbound at 5 h ([2]; pH 7.4): 0.055
- fraction unbound at 5 h [2, 5]: 0.045
- fraction unbound at 5 h [2, 6]: 0.042
- fraction unbound at 5 h [2, 7]: 0.053
- fraction unbound at 5 h [2, 8]: 0.057
- Cmax (B1), RIFLE category Failure (F) ([3]; 1 patient with AKI stage Failure, total plasma peak concentration): 6.17

Molecule: CC(C)CCCCC(=O)N[C@@H](CCN)C(=O)N[C@H](C(=O)N[C@@H](CCN)C(=O)N[C@H]1CCNC(=O)[C@H]([C@@H](C)O)NC(=O)[C@H](CCN)NC(=O)[C@H](CCN)NC(=O)[C@H](CC(C)C)NC(=O)[C@@H](Cc2ccccc2)NC(=O)[C@H](CCN)NC1=O)[C@@H](C)O [PMB2, polymyxin B2] (HELM PEPTIDE1{[CC(C)CCCCC(=O)[*:2]].[Dab].T.[Dab].[Dab].[Dab].[dF].L.[Dab].[Dab].T}$PEPTIDE1,PEPTIDE1,5:R3-11:R2$$$V2.0)
- Free Cmax ([1]; AKI group N = 25): 0.16 (0.14–0.19) μg/ml
- Free Cmin ([1]; AKI group N = 25): 0.07 (0.06–0.09) μg/ml
- Correlation between total and free plasma concentrations [1]: positively correlated
- Free Cmax ([1]; non-AKI group N = 64): 0.14 (0.11–0.18) μg/ml
- Free Cmin ([1]; non-AKI group N = 64): 0.07 (0.05–0.10) μg/ml
- fraction unbound at 5 h ([2]; pH 7.4): 0.215
- fraction unbound at 5 h [2, 5]: 0.141
- fraction unbound at 5 h [2, 6]: 0.161
- fraction unbound at 5 h [2, 7]: 0.194
- fraction unbound at 5 h [2, 8]: 0.221

Molecule: CC[C@H](C)CCCCC(=O)N[C@@H](CCN)C(=O)N[C@H](C(=O)N[C@@H](CCN)C(=O)N[C@H]1CCNC(=O)[C@H]([C@@H](C)O)NC(=O)[C@H](CCN)NC(=O)[C@H](CCN)NC(=O)[C@H](CC(C)C)NC(=O)[C@@H](Cc2ccccc2)NC(=O)[C@H](CCN)NC1=O)[C@@H](C)O [PMB, polymyxin B] (HELM PEPTIDE1{[CC[C@H](C)CCCCC(=O)[*:2]].[Dab].T.[Dab].[Dab].[Dab].[dF].L.[Dab].[Dab].T}$PEPTIDE1,PEPTIDE1,5:R3-11:R2$$$V2.0)
- Cmin (B1)/Cmin (B2) ([3]; AKI group N = 25): 3.37 (2.85–3.68)
- Cmin (B1)/Cmin (B2) ([3]; non-AKI group N = 64): 3.27 (2.91–3.65)

Molecule: colistin
- Incidence of AKI ([4]; colistin given iv as colistimethate sodium): 30–76.1%
- Optimal cut-off trough concentration for predicting nephrotoxicity ([4]; colistin-related nephrotoxicity): 3.33 mg/L

Source: PMC9334479 (Infectious Diseases and Therapy, 2022)
